In ChEMBL document CHEMBL1149098, “Design, synthesis, and evaluation of novel thienopyrrolizinones as antitubulin agents” (J Med Chem, 2004):

Experiments:
L1210 [1] = assay: In vitro antiproliferative activity against L1210 cell line, activity expressed as growth inhibition; format: functional; conditions: Mus musculus
Procedure, shortened: (§1)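 MTT proliferation assay. Adherent cells trypsinized and seeded at densities keeping controls in exponential growth. Drug exposure for four doubling times, at most 7 days. MTT (5 mg/mL stock) added for 4 h at 37 °C, formazan dissolved in DMSO, OD read at 540 nm. % growth from treated/control OD, tri- or hexaplicates averaged against log concentration. GI50 from linear regression on the linear zone.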

A549 = assay: In vitro antiproliferative activity against A549 cell line; format: functional, Mus musculus; conditions: Homo sapiens; procedure, shortened: as §1
A2780 = assay: In vitro antiproliferative activity against A2780 cell line; format: functional, Mus musculus; conditions: Homo sapiens; procedure, shortened: as §1
B16 = assay: In vitro antiproliferative activity against B16 cell line; format: functional; conditions: Mus musculus; procedure, shortened: as §1
DU-145 = assay: In vitro antiproliferative activity against DU145 cell line; format: functional, Mus musculus; conditions: Homo sapiens; procedure, shortened: as §1
L1210 [2] = assay: In vitro antiproliferative activity against L1210 cell line; format: functional; conditions: Mus musculus; procedure, shortened: as §1
KB = assay: In vitro antiproliferative activity against KBA1 cell line; format: functional, Mus musculus; conditions: Homo sapiens; procedure, shortened: as §1
LS174T = assay: In vitro antiproliferative activity against LS174T cell line; format: functional, Mus musculus; conditions: Homo sapiens; procedure, shortened: as §1
L1210 [3] = assay: Compound was tested for percentage of L1210 cells accumulated in the G2 + M + 8N phase of the cell cycle at 0.5 uM; format: functional, Mus musculus
Procedure, shortened: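 Flow cytometry of L1210 cells (2.5×10^5/mL) exposed to drug for 21 h (about two doubling times). Cells fixed in 70% ethanol, washed twice in PBS, then 30 min in PBS with 100 µg/mL RNAse and 25 µg/mL propidium iodide. 10 000 cells counted per sample. Reported as % of cells in G2 + M + 8N.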

Mus musculus [4] = assay: In vivo anticancer activity against an ip P388 murine model after intraperitoneal administration of 100 mg/kg compound; format: functional
Procedure, shortened: (§2)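 Female B6D2F1 mice, 4–6 weeks old, 20–22 g, inoculated ip with 10^6 P388 leukemia cells. Single ip or iv injection on day 1 at the listed dose (range 25–400 mg/kg). BCNU run as internal reference. Median survival of treated versus control mice gives T/C (%). Activity threshold set at T/C 125%.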

Mus musculus [5] = assay: In vivo anticancer activity against an ip P388 murine model after intraperitoneal administration of 200 mg/kg compound; format: functional; procedure, shortened: as §2
Mus musculus [6] = assay: In vivo anticancer activity against an ip P388 murine model after intraperitoneal administration of 25 mg/kg compound; format: functional; procedure, shortened: as §2
Mus musculus [7] = assay: In vivo anticancer activity against an ip P388 murine model after intraperitoneal administration of 400 mg/kg compound; format: functional; procedure, shortened: as §2
Mus musculus [8] = assay: In vivo anticancer activity against an ip P388 murine model after intraperitoneal administration of 50 mg/kg compound; format: functional; procedure, shortened: as §2
Mus musculus [9] = assay: In vivo anticancer activity against an ip P388 murine model after intravenous administration of 100 mg/kg compound; format: functional; procedure, shortened: as §2
Mus musculus [10] = assay: In vivo anticancer activity against an ip P388 murine model after intravenous administration of 200 mg/kg compound; format: functional; procedure, shortened: as §2
Mus musculus [11] = assay: In vivo anticancer activity against an ip P388 murine model after intravenous administration of 25 mg/kg compound; format: functional; procedure, shortened: as §2
Mus musculus [12] = assay: In vivo anticancer activity against an ip P388 murine model after intravenous administration of 400 mg/kg compound; format: functional; procedure, shortened: as §2
Mus musculus [13] = assay: In vivo anticancer activity against an ip P388 murine model after intravenous administration of 50 mg/kg compound; format: functional; procedure, shortened: as §2
[14] = Inhibitory concentration against calf microtubule polymerization; format: functional, Bos taurus
Procedure, shortened: (§3)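 Calf brain tubulin purified by three assembly–disassembly cycles, about 2–3 mg/mL in 0.1 M MES, 0.5 mM MgCl2, 2 mM EGTA, 1 mM GTP, pH 6.6. Assembly followed continuously by turbidimetry at 37 °C. IC50 is the concentration halving the maximum assembly rate of drug-free tubulin. Deoxypodophyllotoxin measured the same day as reference.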

OVCAR-3 = assay: In vitro antiproliferative activity against OVCAR-3 cell line; format: functional, Mus musculus; conditions: Homo sapiens; procedure, shortened: as §1
P388 = assay: In vitro antiproliferative activity against P388 cell line; format: functional; conditions: Mus musculus; procedure, shortened: as §1
Tubulin = Tubulin (Bos taurus, UniProt Q6B856+Q862L2+Q862F3); assay: Inhibitory concentration against calf tubulin polymerization; format: protein assay; procedure, shortened: as §3
HT-29 = assay: In vitro antiproliferative activity against HT-29 cell line; format: functional, Mus musculus; conditions: Homo sapiens; procedure, shortened: as §1
Homo sapiens [15] = assay: Compound was evaluated for anticancer activity in the hollow fiber assay, activity expressed as ip score; format: functional
Procedure, shortened: (§4)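 Mouse hollow-fiber model: PVDF fibres holding 12 human tumour cell lines implanted ip and sc. Drug in 10% DMSO in saline/Tween-80, given ip once daily for four doses at each of two dose levels, triplicate. Fibres collected the day after the last dose for viable cell mass. Each ≥50% reduction versus vehicle controls scores 2, summed per site.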

Homo sapiens [16] = assay: Compound was evaluated for anticancer activity in the hollow fiber assay, activity expressed as sc score; format: functional; procedure, shortened: as §4
Homo sapiens [17] = organism: Homo sapiens; assay: Compound was evaluated for anticancer activity in the hollow fiber assay, activity expressed as total score; format: functional; procedure, shortened: as §4
MDA-N = assay: Cytotoxicity against human breast MDA-N cell line; format: functional
NCI-H522 = assay: Cytotoxicity against human NSCL NCI-H522 cell line; format: functional
SW-620 = assay: Cytotoxicity against human colon SW-620 cell line; format: functional
RXF 393 = assay: Cytotoxicity against human renal XF-393 cell line; format: functional
PC-3 = assay: Cytotoxicity against human prostate PC-3 cell line; format: functional
CCRF-CEM = assay: Cytotoxicity against human leukemia CCRF-CEM cell line; format: functional
M14 = assay: Cytotoxicity against human melanoma M-14 cell line; format: functional

COc1ccc(-c2csc3c2-n2cccc2C3=O)cc1OCc1ccccc1
GI50 (L1210 [1]): 5400 nM

O=C1c2scc(-c3cccc(O)c3)c2-n2cccc21
GI50 (L1210 [1]): 29000 nM

COc1ccc(-c2csc3c2-n2cccc2/C3=N/OCCCN(C)C)cc1
GI50 (L1210 [1]): 3900 nM

O=C1c2scc(-c3ccc4c(c3)OCO4)c2-n2cccc21
GI50 (L1210 [1]): 4200 nM

COc1cc(-c2csc3c2-n2cccc2C3=O)ccc1O
GI50 (L1210 [1]): 8000 nM

CCCOc1ccc(-c2csc3c2-n2cccc2C3=O)cc1
GI50 (L1210 [1]): 28100 nM

CC(C)Oc1ccc(-c2csc3c2-n2cccc2C3=O)cc1
GI50 (L1210 [1]): 12200 nM

COc1ccc(-c2csc3c2-n2cccc2/C3=N/O)cc1
GI50 (L1210 [1]): 34300 nM

Oc1ccc(-c2csc3nc(O)c4cccn4c23)cc1O
GI50 (L1210 [1]): 8800 nM

COc1ccc(-c2cccc3c2-n2cccc2C3=O)cc1OC
GI50 (L1210 [1]): 72200 nM

COc1ccc(-c2csc3c2-n2cccc2C3=O)cc1O
GI50 (A549): 45 nM | GI50 (A2780): 40 nM | GI50 (B16): 23 nM | GI50 (DU-145): 43 nM | GI50 (L1210 [2]): 15 nM | GI50 (L1210 [1]): 15 nM | GI50 (KB): 15 nM | GI50 (LS174T): 887 nM | Cells (L1210 [3]): 86% | T/C (Mus musculus [4]): 121% | T/C (Mus musculus [5]): 117% | T/C (Mus musculus [6]): 108% | T/C (Mus musculus [7]): 121% | T/C (Mus musculus [8]): 116% | T/C (Mus musculus [9]): 102% | T/C (Mus musculus [10]): 103% | T/C (Mus musculus [11]): 102% | T/C (Mus musculus [12]): 19% | T/C (Mus musculus [13]): 104% | IC50 [14]: 2900 nM | GI50 (OVCAR-3): 31 nM | GI50 (P388): 21 nM | IC50 (Tubulin): 2900 nM | GI50 (HT-29): 713 nM

O=C1c2sccc2-n2cccc21
GI50 (L1210 [1]): 85000 nM

COc1ccc(-c2csc3c2-n2cccc2C3=O)c(OC)c1OC
GI50 (L1210 [1]): 36400 nM

COc1ccc(-c2csc3nc(O)c4cccn4c23)cc1OC
GI50 (L1210 [1]): > 100000 nM

COc1ccc(-c2coc3c2-n2cccc2C3=O)cc1OC
GI50 (L1210 [1]): 24200 nM

O=C1c2scc(-c3ccc(O)c(O)c3O)c2-n2cccc21
GI50 (L1210 [1]): 12000 nM

COc1ccc(-c2csc3c2-n2cccc2C3=O)cc1
Activity (Homo sapiens [15]): 16 | Activity (Homo sapiens [16]): 0 | Activity (Homo sapiens [17]): 16 | GI50 (L1210 [1]): 190 nM | GI50 (MDA-N): 12.6 nM | GI50 (NCI-H522): 15.8 nM | GI50 (SW-620): 25.1 nM | GI50 (RXF 393): 63.1 nM | GI50 (PC-3): 39.8 nM | GI50 (CCRF-CEM): 31.6 nM | GI50 (M14): 31.6 nM

O=C1c2scc(-c3ccccc3O)c2-n2cccc21
GI50 (L1210 [1]): 3700 nM
